Source: ChEMBL document CHEMBL1127687, “Benzoxazolamines and benzothiazolamines: potent, enantioselective inhibitors of leukotriene biosynthesis with a novel mechanism of action” (J Med Chem, 1994)

Organism: Homo sapiens
Assay: Inhibitory activity of Ca-ionophore-A23187-induced Leukotriene B4 (LTB4) release in human polymorphonuclear leukocytes
Format: functional
Details: not given
Summary of the method: (§1)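 Human PMNs isolated from heparinized blood of healthy, medication-free donors (dextran sedimentation, Ficoll–Paque). DMSO stocks diluted into Ca/Mg-free Dulbecco's PBS. Cells (2.5 × 10^6/mL, PBS with Ca2+/Mg2+) preincubated with compound 15 min at 28 °C with shaking, then stimulated 10 min with A23187 (2.5 μM final). Stopped with EGTA (10 mM final), centrifuged, supernatant LTB4 measured by RIA.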

`Fc1ccc(CC(Nc2nc3cc(Cl)ccc3o2)c2ccccn2)cc1` (stereo in doubt; 59c) and `c1ccc(C(CC2CCCCC2)Nc2nc3ccccc3o2)cc1` (stereo in doubt; 26c) are within 1.5-fold of each other in IC50: 320 nM for the first, 340 nM for the second.

Going from `c1ccc(C(CC2CCCCC2)Nc2nc3ccccc3o2)cc1` (stereo in doubt; 26b) to `Fc1ccc(CC(Nc2nc3cc(Cl)ccc3o2)c2ccccn2)cc1` (stereo in doubt; 59a), the IC50 rises from 6 nM to 20 nM (3.3-fold).

Work on `c1ccc(C(CC2CCCCC2)Nc2nc3ccccc3o2)cc1` (stereo in doubt; 26a) yielded an IC50 of 8 nM.

Compound `CN1CCN(CC(Nc2nc3cc(Cl)ccc3o2)c2ccccc2)CC1` (configuration not stated) has an Inhibition of 21%.

Same assay, conditions: Homo sapiens

Going from `CCOCC(Cc1ccc(F)cc1)Nc1nc2cc(C(C)C)ccc2o1` (configuration not stated) to `CCCOCC(Cc1ccc(F)cc1)Nc1nc2cc(C(C)C)ccc2o1` (configuration not stated), the IC50 rises from 41 nM to 170 nM (4.1-fold).

First: COC(=O)[C@H](CC1CCCCC1)Nc1nc2ccccc2o1
Second: COC(=O)[C@@H](CC1CCCCC1)Nc1nc2ccccc2o1
The IC50 of the first is 20-fold lower: 5 nM for the first, 100 nM for the second. The first is the more potent here.

Compared with `CCOC(=O)C(Cc1ccccc1)N(C)c1nc2ccccc2s1` (configuration not stated), `CCOC(=O)[C@H](Cc1ccccc1)Nc1nc2ccccc2s1` is 4.3-fold lower in IC50: 1000 nM for the first, 230 nM for the second. The second is the more potent here.

Compared with `COc1ccc(C(CC2CCCCC2)Nc2nc3ccccc3o2)cc1` (configuration not stated), `Fc1ccc(C(CC2CCCCC2)Nc2nc3ccccc3o2)cc1` (configuration not stated) is 3.2-fold lower in IC50: 550 nM for the first, 170 nM for the second.

Compared with `CS(=O)(=O)Nc1ccc2oc(NC(CC3CCCCC3)c3ccccc3)nc2c1` (configuration not stated), `CC(=O)Nc1ccc2oc(NC(CC3CCCCC3)c3ccccc3)nc2c1` (configuration not stated) is 2.1-fold lower in IC50: 160 nM for the first, 78 nM for the second.

Compared with `CCOC(=O)[C@@H](Cc1ccccc1)Nc1nc2ccccc2o1`, `CCOC(=O)[C@H](Cc1ccccc1)Nc1nc2ccccc2o1` is 10-fold lower in IC50: 1500 nM for the first, 150 nM for the second.

First: CCOC(=O)c1ccc2oc(NC(Cc3ccc(F)cc3)c3ccccn3)nc2c1 (configuration not stated)
Second: COc1ccc2oc(NC(Cc3ccc(F)cc3)c3ccccn3)nc2c1 (configuration not stated)
The IC50 of the first is 2.5-fold higher: 27 nM for the first, 11 nM for the second.

Compared with `Fc1ccc(CC(Nc2nc3cc(C(F)(F)F)ccc3o2)c2ccccn2)cc1` (configuration not stated), `Fc1ccc(CC(Nc2nc3cc(F)ccc3o2)c2ccccn2)cc1` (configuration not stated) is 2.6-fold higher in IC50: 8 nM for the first, 21 nM for the second. The first is the more potent here.

Compared with `Cc1ccc2oc(N[C@@H](CC3CCCCC3)c3ccccn3)nc2c1` [ONTAZOLAST], `Cc1ccc2oc(NC(CC3CCCCC3)c3ccccn3)nc2c1` (configuration not stated) is 4-fold higher in IC50: 1 nM for the first, 4 nM for the second.

`CCOC(=O)C(Cc1ccc(Cl)cc1)Nc1nc2ccc(OC)cc2s1` (configuration not stated) and `CCOC(=O)C(Cc1ccc(Cl)cc1)Nc1nc2ccc(C(C)C)cc2s1` (configuration not stated) are within 1.5-fold of each other in IC50: 230 nM for the first, 330 nM for the second.

`CCOC(=O)C(CCc1ccccc1)Nc1nc2ccccc2s1` (configuration not stated) and `CCOC(=O)C(Cc1ccccc1)Nc1nc2ccccc2s1` (configuration not stated) are within 1.5-fold of each other in IC50: 520 nM for the first, 360 nM for the second.

Going from `Fc1ccc(CC(Nc2nc3cc(F)c(F)cc3o2)c2ccccn2)cc1` (configuration not stated) to `CC(C)c1ccc2oc(NC(Cc3ccc(F)cc3)c3ccccn3)nc2c1` (configuration not stated), the IC50 falls from 30 nM to 12 nM (2.5-fold). The second is the more potent here.

First: Cc1cccc(C(CC2CCCCC2)Nc2nc3ccccc3o2)c1 (configuration not stated)
Second: Clc1ccccc1C(CC1CCCCC1)Nc1nc2ccccc2o1 (configuration not stated)
The IC50 of the first is 3.8-fold higher: 300 nM for the first, 80 nM for the second.

Going from `COc1ccc2oc(NC(Cc3ccccc3)c3ccccc3)nc2c1` (configuration not stated) to `Clc1ccc2oc(NC(Cc3ccccc3)c3ccccc3)nc2c1` (configuration not stated), the IC50 rises from 9 nM to 23 nM (2.6-fold). The first is the more potent here.

`Cc1nc(CC(Nc2nc3cc(C(C)C)ccc3o2)c2ccccn2)cs1` (configuration not stated) and `CC(C)c1ccc2oc(NC(Cc3ccc(Cl)cc3)c3ccccn3)nc2c1` (configuration not stated) are the same in IC50: 29 nM for the first, 29 nM for the second.

Compared with `CNC(=O)C(CC1CCCCC1)Nc1nc2cc(C)ccc2o1` (configuration not stated), `Cc1ccc2oc(NC(CC3CCCCC3)c3cccnc3)nc2c1` (configuration not stated) is 3.6-fold lower in IC50: 72 nM for the first, 20 nM for the second. The second is the more potent here.

Compared with `CCOC(=O)C(Cc1ccccc1)Nc1nc2ccc(C(C)C)cc2o1` (configuration not stated), `CCOC(=O)C(Cc1ccccc1)Nc1nc2cc(C(C)C)ccc2o1` (configuration not stated) is 440-fold lower in IC50: 220 nM for the first, 0.5 nM for the second. The second is the more potent here.

Compared with `CN(C)S(=O)(=O)c1ccc2oc(NC(Cc3ccc(F)cc3)c3ccccn3)nc2c1` (configuration not stated), `O=[N+]([O-])c1ccc2oc(NC(Cc3ccc(F)cc3)c3ccccn3)nc2c1` (configuration not stated) is 3.1-fold lower in IC50: 50 nM for the first, 16 nM for the second. The second is the more potent here.

`CN(C)C(=O)c1ccc2oc(NC(CC3CCCCC3)c3ccccc3)nc2c1` (configuration not stated) and `O=C(O)c1ccc2oc(NC(CC3CCCCC3)c3ccccc3)nc2c1` (configuration not stated) are within 1.5-fold of each other in IC50: 170 nM for the first, 150 nM for the second.

First: CC(C)c1ccc2oc(NC(CC3CCCCC3)c3ccccc3)nc2c1 (configuration not stated)
Second: N#Cc1ccc2oc(NC(CC3CCCCC3)c3ccccc3)nc2c1 (configuration not stated)
The IC50 of the first is 2.5-fold lower: 6 nM for the first, 15 nM for the second. The first is the more potent here.

Compared with `CCOC(=O)C(Cc1ccccc1)Nc1nc2ccc(CC)cc2s1` (configuration not stated), `CCOC(=O)C(Cc1ccccc1)Nc1nc2cc(CC)ccc2s1` (configuration not stated) is 20-fold lower in IC50: 240 nM for the first, 12 nM for the second. The second is the more potent here.

First: CC(C)c1ccc2oc(NC(CN3CCOCC3)c3ccccc3)nc2c1 (configuration not stated)
Second: CC(C)c1ccc2oc(N[C@@H](CN3CCCCC3)c3ccccc3)nc2c1
The IC50 of the first is 1.9-fold lower: 52 nM for the first, 100 nM for the second. The first is the more potent here.

First: CCOC(=O)c1ccc2oc(NC(CC3CCCCC3)c3ccccc3)nc2c1 (configuration not stated)
Second: Cc1ccc2oc(NC(CC3CCCCC3)c3ccncc3)nc2c1 (configuration not stated)
The IC50 of the first is 4.2-fold lower: 45 nM for the first, 190 nM for the second.

First: CC(=O)C(Cc1ccccc1)Nc1nc2ccc(C(C)C)cc2o1 (configuration not stated)
Second: CSCC(Cc1ccccc1)Nc1nc2cc(C(C)C)ccc2o1 (configuration not stated)
The IC50 of the first is 27-fold higher: 350 nM for the first, 13 nM for the second. The second is the more potent here.

Compared with `c1ccc(CC(Nc2nc3ccccc3o2)c2ccccc2)cc1` (configuration not stated), `c1ccc(CC(Nc2nc3ccccc3s2)c2ccccc2)cc1` (configuration not stated) is 3.3-fold higher in IC50: 51 nM for the first, 170 nM for the second. The first is the more potent here.

First: COc1ccc(CC(Nc2nc3cc([N+](=O)[O-])ccc3o2)c2ccccn2)cc1 (configuration not stated)
Second: CC(C)c1ccc2oc(NC(Cc3cccc(Cl)c3)c3ccccn3)nc2c1 (configuration not stated)
The IC50 of the first is 2.8-fold higher: 14 nM for the first, 5 nM for the second. The second is the more potent here.

Compared with `Cc1ccc2oc(N[C@H](CC3CCCCC3)c3ccccn3)nc2c1`, `CC(C)c1ccc2oc(N[C@H](CN3CCCCC3)c3ccccc3)nc2c1` is 30-fold higher in IC50: 40 nM for the first, 1200 nM for the second.

Compared with `Clc1ccc2oc(NC(CN3CCSCC3)c3ccccc3)nc2c1` (configuration not stated), `COCC(Cc1ccc(F)cc1)Nc1nc2cc(C(C)C)ccc2o1` (configuration not stated) is 2.8-fold lower in IC50: 48 nM for the first, 17 nM for the second.

`CCOC(=O)C(Cc1ccc(Br)cc1)Nc1nc2ccccc2s1` (configuration not stated) and `CCOC(=O)C(Cc1ccc(Cl)cc1)Nc1nc2ccccc2s1` (configuration not stated) are within 1.5-fold of each other in IC50: 150 nM for the first, 200 nM for the second.

First: Cc1noc(C(Cc2ccc(F)cc2)Nc2nc3cc(C(C)C)ccc3o2)n1 (configuration not stated)
Second: CCOC(=O)C(Cc1csc(C)n1)Nc1nc2cc(C(C)C)ccc2o1 (configuration not stated)
The IC50 of the first is 28-fold higher: 440 nM for the first, 16 nM for the second.

First: CCOC(=O)C(Cc1ccc(F)cc1)Nc1nc2ccccc2s1 (configuration not stated)
Second: CCCCc1ccc2nc(NC(Cc3ccc(Cl)cc3)C(=O)OCC)sc2c1 (configuration not stated)
The IC50 of the first is 1.8-fold higher: 330 nM for the first, 180 nM for the second.

Organism: Homo sapiens
Assay: Inhibitory activity of Ca-ionophore-A23187-induced Leukotriene B4 (LTB4) release in human polymorphonuclear leukocytes at the dose of 3 micro M concentration
Format: functional
Details: not given
Summary of the method: as §1

Going from `CCOC(=O)C(Cc1ccccc1)Cc1nc2ccccc2s1` (configuration not stated) to `CCOC(=O)C(Nc1nc2ccccc2s1)c1ccccc1` (configuration not stated), the Inhibition rises from 56% to 61%.

Compared with `O=S1(=O)CCN(CC(Nc2nc3cc(Cl)ccc3o2)c2ccccc2)CC1` (configuration not stated), `NC(=O)c1ccc2oc(NC(CC3CCCCC3)c3ccccc3)nc2c1` (configuration not stated) is lower in Inhibition: 46% for the first, 35% for the second.

Compared with `O=C(O)C(Cc1ccccc1)Nc1nc2ccccc2s1` (configuration not stated), `O=[N+]([O-])c1ccc2oc(NC(Cc3ccc(O)cc3)c3ccccn3)nc2c1` (configuration not stated) is higher in Inhibition: -19% for the first, 27% for the second.

Same assay, conditions: in the assay text read “0.3 micro M” for “3 micro M”

Work on `OCc1ccc2oc(NC(CC3CCCCC3)c3ccccc3)nc2c1` (configuration not stated) yielded an Inhibition of 41%.

Organism: Homo sapiens
Assay: Inhibitory activity of Ca-ionophore-A23187-induced Leukotriene B4 (LTB4) release in human polymorphonuclear leukocytes at the dose of 1 micro M concentration
Format: functional
Details: not given
Summary of the method: as §1

Compared with `CCOC(=O)C(Cc1c[nH]cn1)Nc1nc2cc(C(C)C)ccc2o1` (configuration not stated), `CCOC(=O)C(Cc1cncn1CC)Nc1nc2cc(C(C)C)ccc2o1` (configuration not stated) is higher in Inhibition: 26% for the first, 59% for the second.
